The values that follow come from ChEMBL document CHEMBL1132174, “Anti-AIDS agents. 37. Synthesis and structure-activity relationships of (3'R,4'R)-(+)-cis-khellactone derivatives as novel potent anti-HIV agents” (J Med Chem, 1999).

What is called IC50 is the concentration needed to halve the response being measured. High values mean lower potency, low ones higher potency. The term EC50 denotes the concentration at which the effect is half-maximal. A high value points to lower potency in that assay.

Series [1] deals with Human immunodeficiency virus 1. The series can be described thus: Anti-HIV activity in H9 lymphocytes. The format is functional, organism-based.
The nature of series [2]: Therapeutic index value against H9 lymphocytes; No suppression. To be noted: human. The format is cell-based.
In a further series the test system is H9. The series can be described thus: The compound was tested for anti HIV activity in H9 lymphocytes; No suppression. The format is functional, cell-based, Homo sapiens.
The nature of series [3]: Therapeutic index in H9 lymphocytes. The settings on record: human, read-out: Therapeutic index. The format is cell-based.
Series [4] concerns Human immunodeficiency virus 1. The series is described as follows: Antiviral activity against HIV-1 in H9 lymphocytes. Format: functional, organism-based.
A short description of series [5]: Therapeutic index value of the cpmpound against CEM-SS cells. The format is cell-based. To be noted: human, read-out: Therapeutic index. A digest of the protocol: (§1)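 Run at NCI in the CEM-SS T4 lymphocyte line. The agent was dissolved in DMSO, diluted 1:100 in medium, then serially diluted in half-log10 steps, giving a 1:200 final compound dilution. Cells were added, followed shortly by HIV-1, and incubated for 6 days at 37 °C in 5% CO2. Viable cells were read by XTT formazan spectrophotometry, with microscopic confirmation. Drug-treated infected wells were compared against drug-treated uninfected (toxicity) wells and untreated controls.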

For series [6], the system named is CEM-SS. The series is described as follows: The compound was tested for anti HIV activity in CEM-SS cell lines. Format: functional, cell-based. The settings on record: Homo sapiens. A digest of the protocol:
as §1

Series [7] concerns CEM-SS. The series can be described thus: The compound was tested for anti HIV activity in CEM-SS cell lines; Inactive. Format: functional, cell-based, Homo sapiens. A digest of the protocol:
as §1

A short description of series [8]: Therapeutic index value of the cpmpound against CEM-SS cells; Inactive. Format: cell-based. The settings on record: human. A digest of the protocol: as §1

As to `Cc1cc(=O)oc2c3c(ccc12)OC(C)(C)[C@H](OC(=O)CC(C)C)[C@@H]3OC(=O)CC(C)C`, it took 42 µM to reach half-maximal inhibition in [1] (Human immunodeficiency virus 1) (IC50). For the same molecule, the Therapeutic index result in [2] is listed as “Not Active”. Besides, the EC50 result in the series with H9 is reported as “Not Active”.

In series [1] (Human immunodeficiency virus 1), `Cc1cc(=O)oc2c3c(ccc12)OC(C)(C)[C@H](O)[C@@H]3OC(=O)C12CC3CC(CC(C3)C1)C2` returned an IC50 of 43.2 µM. Moreover, in series [2], the Therapeutic index result was “Not Active”. For the same molecule, the EC50 entry in the series on H9 was “Not Active”.

Consider `Cc1cc(=O)oc2c3c(ccc12)OC(C)(C)[C@H](OS(=O)(=O)CC12CCC(CC1=O)C2(C)C)[C@@H]3O` (stereo in doubt; 23), for which half-maximal inhibition in [1] (Human immunodeficiency virus 1) (IC50) required 45 µM. Further, in [2], the Therapeutic index entry is recorded as “Not Active”. The concentration for a half-maximal effect (EC50) entry with H9 is listed as “Not Active”.

With `COc1cc2c(c3oc(=O)ccc13)[C@@H](OC(=O)C13CCC(C)(C(=O)O1)C3(C)C)[C@@H](OC(=O)C13CCC(C)(C(=O)O1)C3(C)C)C(C)(C)O2` (stereo partly drawn), the selectivity ratio is above 797000 in [3] and above 1560 in series [5]. Besides, the values for the EC50 (in [4]; in the series on CEM-SS [6]) were 0.192 nM and 0.128 µM, respectively. Besides, the values for the IC50 (in series [1] (Human immunodeficiency virus 1); with CEM-SS [6]) were above 153 µM and above 200 µM, respectively.

For `CC(=O)O[C@@H]1[C@H](OC(=O)C23CCC(C)(C(=O)O2)C3(C)C)c2c(ccc3c(C)cc(=O)oc23)OC1(C)C` (stereo partly drawn), the selectivity ratio in series [3] was 2230. The molecule also gave an EC50 in series [4] of 55.2 nM. This molecule also registered an IC50 in [1] (Human immunodeficiency virus 1) of 123 µM.

As for `CC1(C)Oc2ccc3c(-c4ccccc4)cc(=O)oc3c2[C@@H](OC(=O)C23CCC(C)(C(=O)O2)C3(C)C)[C@H]1OC(=O)C12CCC(C)(C(=O)O1)C2(C)C` (stereo partly drawn), the selectivity ratio in series [3] was above 1190. The midpoint of the response in [4], the EC50, lay at 120 nM. This molecule yielded an IC50 in series [1] (Human immunodeficiency virus 1) above 143 µM.

In the case of `Cc1cc2ccc3c(c2oc1=O)[C@@H](OC(=O)C12CCC(C)(C(=O)O1)C2(C)C)[C@@H](OC(=O)C12CCC(C)(C(=O)O1)C2(C)C)C(C)(C)O3` (stereo partly drawn), the selectivity ratio in series [3] was above 2.15e+06; in series [5] it was above 58.7. Also, the EC50 in series [4] amounted to 0.0525 nM; in the series on CEM-SS [6] it was 0.213 µM. Also, the results for the IC50 (in series [1] (Human immunodeficiency virus 1); in the series with CEM-SS [6]) were above 113 µM and above 12.5 µM, respectively.

On to `Cc1cc2ccc(=O)oc2c2c1OC(C)(C)[C@H](OC(=O)C13CCC(C)(C(=O)O1)C3(C)C)[C@@H]2OC(=O)C12CCC(C)(C(=O)O1)C2(C)C` (stereo partly drawn), for which the selectivity ratio in [3] is 218; in series [5] it was above 532. Also, the figures for the EC50 (in series [4]; in the series with CEM-SS [6]) were 151 nM and 0.376 µM, respectively. The IC50 was 33 µM in series [1] (Human immunodeficiency virus 1) and above 200 µM in the series with CEM-SS [6].

For `Cc1cc(=O)oc2c3c(ccc12)OC(C)(C)[C@H](OC(=O)C12CCC(C)(C(=O)O1)C2(C)C)[C@@H]3OC(=O)C12CCC(C)(C(=O)O1)C2(C)C` (stereo in doubt; 8), the selectivity ratio in [5] was above 3150. The molecule further displayed an IC50 in series [1] (Human immunodeficiency virus 1) above 126 µM. Moreover, in the series on CEM-SS [6], the concentration for a half-maximal effect (EC50) was 0.0635 µM and the IC50 was above 200 µM.

`CC1(C)Oc2ccc3c(C(F)(F)F)cc(=O)oc3c2[C@@H](OC(=O)C23CCC(C)(C(=O)O2)C3(C)C)[C@H]1OC(=O)C12CCC(C)(C(=O)O1)C2(C)C` (stereo partly drawn): the selectivity ratio in series [3] was above 80.1. The molecule also displayed an EC50 in series [4] of 1810 nM. For the same molecule, the IC50 in series [1] (Human immunodeficiency virus 1) was above 145 µM.

`CC(C)c1cc(=O)oc2c3c(ccc12)OC(C)(C)[C@H](OC(=O)C12CCC(C)(C(=O)O1)C2(C)C)[C@@H]3OC(=O)C12CCC(C)(C(=O)O1)C2(C)C` (stereo partly drawn): the selectivity ratio is above 4790 in series [3] and above 219 in [5]. The EC50 came out at 31.5 nM in series [4] and 0.584 µM in the series with CEM-SS [6]. The IC50 in series [1] (Human immunodeficiency virus 1) was above 151 µM; with CEM-SS [6], above 128 µM.

Molecule `Cc1cc(=O)oc2c3c(ccc12)OC(C)(C)[C@H](OC(=O)Nc1cccc2ccccc12)[C@@H]3OC(=O)Nc1cccc2ccccc12` returned an IC50 in [1] (Human immunodeficiency virus 1) of 98 µM. For the same molecule, the Therapeutic index entry in series [2] is reported as “Not Active”. Further, the EC50 result in the series on H9 is “Not Active”.

Turning to `CCCc1cc(=O)oc2c3c(ccc12)OC(C)(C)[C@H](OC(=O)C12CCC(C)(C(=O)O1)C2(C)C)[C@@H]3OC(=O)C12CCC(C)(C(=O)O1)C2(C)C` (stereo partly drawn), the selectivity ratio was above 8630 in series [3] and above 262 in [5]. The EC50 in [4] stood at 17.5 nM; in the series on CEM-SS [6], 0.763 µM. In addition, the IC50 was above 151 µM in series [1] (Human immunodeficiency virus 1) and above 200 µM with CEM-SS [6].

In the case of `CC1(C)Oc2ccc3ccc(=O)oc3c2[C@@H](OC(=O)C23CCC(C)(C(=O)O2)C3(C)C)[C@H]1OC(=O)C12CCC(C)(C(=O)O1)C2(C)C` (stereo partly drawn), the selectivity ratio in [3] worked out at 137000; in [5], 100. The EC50 in [4] came to 0.256 nM; in the series on CEM-SS [6] it was 0.26 µM. Further, the figures for the IC50 (in series [1] (Human immunodeficiency virus 1); in the series on CEM-SS [6]) were 35 µM and 26 µM, respectively.

As for `COc1cc(=O)oc2c3c(ccc12)OC(C)(C)[C@H](OC(=O)C12CCC(C)(C(=O)O1)C2(C)C)[C@@H]3OC(=O)C12CCC(C)(C(=O)O1)C2(C)C` (stereo partly drawn), the results for the selectivity ratio in [3] and in series [5] were above 51200 and above 1600, respectively. In addition, the results for the EC50 (in [4]; in the series on CEM-SS [6]) were 2.99 nM and 0.125 µM, respectively. Besides, the values for the IC50 (in [1] (Human immunodeficiency virus 1); with CEM-SS [6]) were above 153 µM and above 200 µM, respectively.

For the molecule `COc1cc2ccc(=O)oc2c2c1OC(C)(C)[C@H](OC(=O)C13CCC(C)(C(=O)O1)C3(C)C)[C@@H]2OC(=O)C12CCC(C)(C(=O)O1)C2(C)C` (stereo partly drawn), the selectivity ratio in [3] is above 9.68. Moreover, the figures for the EC50 (in series [4]; in the series with CEM-SS [7]) were 15800 nM and “Not Active”, respectively. Besides, the values for the IC50 (in [1] (Human immunodeficiency virus 1); with CEM-SS [6]) were above 153 µM and above 200 µM, respectively. In series [8], the Therapeutic index entry is recorded as “Not Active”.

Turning to `CC(=O)O[C@@H]1[C@H](OC(=O)C23CC4CC(CC(C4)C2)C3)c2c(ccc3c(C)cc(=O)oc23)OC1(C)C`, in series [3], the selectivity ratio amounted to 16.7. The molecule further came in with a concentration giving a half-maximal response (EC50) in series [4] of 1140 nM. The same molecule displayed an IC50 in series [1] (Human immunodeficiency virus 1) of 19 µM.

With `Cc1cc2c(c3oc(=O)ccc13)[C@@H](OC(=O)C13CCC(C)(C(=O)O1)C3(C)C)[C@@H](OC(=O)C13CCC(C)(C(=O)O1)C3(C)C)C(C)(C)O2` (stereo partly drawn), the selectivity ratio in series [3] was above 3.97e+08; in series [5] it was above 3150. Moreover, the EC50 came out at 0.000239 nM in [4] and 0.0635 µM in the series on CEM-SS [6]. Also, the IC50 was above 95 µM in series [1] (Human immunodeficiency virus 1) and above 200 µM with CEM-SS [6].

With `Cc1cc(=O)oc2c3c(ccc12)OC(C)(C)[C@H](OC(=O)c1cccc(Br)c1)[C@@H]3OC(=O)c1cccc(Br)c1`, the IC50 in [1] (Human immunodeficiency virus 1) was above 91.6 µM. For the same molecule, the Therapeutic index entry in series [2] was “Not Active”. Besides, the EC50 entry with H9 is “Not Active”.

Molecule `Cc1cc(=O)oc2c3c(ccc12)OC(C)(C)[C@H](OS(=O)(=O)CC12CCC(CC1=O)C2(C)C)[C@@H]3O` (stereo in doubt; 22) showed an IC50 in [1] of 42 µM.

On to `Cc1cn([C@H]2C[C@H](N=[N+]=[N-])[C@@H](CO)O2)c(=O)[nH]c1=O` [ZIDOVUDINE], for which, in [4], the EC50 came to 4500 nM. In the series on CEM-SS [6], this molecule had an EC50 of 0.0038 µM and an IC50 above 1 µM.

Consider `CC(=O)O[C@@H]1c2c(ccc3c(C)cc(=O)oc23)OC(C)(C)[C@@H]1OC(C)=O`, for which the selectivity ratio in series [3] was 2.06. In addition, it took 83100 nM to reach a half-maximal effect in series [4] (EC50). In addition, it took 171 µM to reach half-maximal inhibition in series [1] (Human immunodeficiency virus 1) (IC50).

`Cc1cc(=O)oc2c3c(ccc12)OC(C)(C)[C@H](O)[C@@H]3OC(=O)C12CCC(C)(C(=O)O1)C2(C)C` (stereo partly drawn) registered an IC50 in [1] (Human immunodeficiency virus 1) above 219 µM.

In series [1], `Cc1cc(=O)oc2c3c(ccc12)OC(C)(C)[C@H](OC(=O)C12CCC(C)(C(=O)O1)C2(C)C)[C@@H]3OC(=O)C12CCC(C)(C(=O)O1)C2(C)C` (stereo in doubt; 19) returned an IC50 above 157 µM.

`COc1cc2ccc3c(c2oc1=O)[C@@H](OC(=O)C12CCC(C)(C(=O)O1)C2(C)C)[C@@H](OC(=O)C12CCC(C)(C(=O)O1)C2(C)C)C(C)(C)O3` (stereo partly drawn): the selectivity ratio was above 64300 in series [3] and 34 in [5]. Also, the figures for the EC50 (in series [4]; in the series on CEM-SS [6]) were 2.38 nM and 0.494 µM, respectively. Also, the IC50 in [1] (Human immunodeficiency virus 1) was above 153 µM; in the series with CEM-SS [6], 16.8 µM.

`Cc1cc(=O)oc2c3c(ccc12)OC(C)(C)[C@H](OC(=O)C12CCC(C)(C(=O)O1)C2(C)C)[C@@H]3OC(=O)C12CC3CC(CC(C3)C1)C2` (stereo partly drawn): the selectivity ratio in series [3] is 35.5. Also, the EC50 in [4] worked out at 600 nM. In series [1] (Human immunodeficiency virus 1), it took 21.3 µM to reach half-maximal inhibition (IC50).
